Results as given in ChEMBL document CHEMBL4616673 (J Med Chem, 2020).
In brackets after ≈: the same amount, converted by molar mass. Activity calls are given as the source filed them. No cut-off for these calls is given here.

Columns and labels:
[1] = Stability of the compound in pH 1 to 7.4 buffer assessed as decrease in compound concentration at 0.01 mg/ml measured up to 24 hrs by LC-MS analysis; format: physicochemical; conditions: read-out: Drug degradation
In short: (§1)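 Compound at 0.01 mg/mL final in buffer containing 10% acetonitrile at pH 1.0, 4.5, 6.6, 7.4 or 9.0. Held at 37 °C, sampled at 0, 2, 4, 6, 8, 10, 12 and 24 h. Remaining compound by LC-MS.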

HCT-116 = experiment: Antiproliferative activity against human HCT116 cells assessed as reduction in cell viability measured after 48 hrs by MTT assay; format: functional, cell-based
HeLa = experiment: Antiproliferative activity against human HeLa cells assessed as reduction in cell viability measured after 48 hrs by MTT assay; format: functional, cell-based
Raji [2] = experiment: Induction of apoptosis in human Raji cells assessed as early apoptotic cells at 1 uM measured after 48 hrs by Annexin V-FITC staining based flow cytometry (reference value: 2.12 to 2.15 %); format: functional
Raji [3] = experiment: Induction of apoptosis in human Raji cells assessed as live cells at 0.25 uM measured after 48 hrs by Annexin V-FITC staining based flow cytometry (reference value: 96.46 to 96.71 %); format: functional
Raji [4] = experiment: Induction of apoptosis in human Raji cells assessed as early apoptotic cells at 0.5 uM measured after 48 hrs by Annexin V-FITC staining based flow cytometry (reference value: 2.12 to 2.15 %); format: functional
A549 = experiment: Antiproliferative activity against human A549 cells assessed as reduction in cell viability measured after 48 hrs by MTT assay; format: functional, cell-based
[5] = Toxicity in NOD-SCID nude mouse xenografted with human Raji cells assessed as induction of liver damage at 10 mg/kg/day, po administered 6 days a week for 3 weeks and measured post last dose by H and E staining based light microscopic analysis; conditions: in vivo
MCF7 = experiment: Antiproliferative activity against human MCF7 cells assessed as reduction in cell viability measured after 48 hrs by MTT assay; format: functional, cell-based
[6] = Stability of the compound in pH 9 buffer assessed as decrease in compound concentration at 0.01 mg/ml measured up to 24 hrs by LC-MS analysis; format: physicochemical; conditions: read-out: Drug degradation; in short: as §1
Raji [7] = experiment: Induction of apoptosis in human Raji cells assessed as necrotic cells at 1 uM measured after 48 hrs by Annexin V-FITC staining based flow cytometry (reference value: 0.12 to 0.15 %); format: functional
Raji [8] = experiment: Induction of apoptosis in human Raji cells assessed as early apoptotic cells at 0.25 uM measured after 48 hrs by Annexin V-FITC staining based flow cytometry (reference value: 2.12 to 2.15 %); format: functional
Raji [9] = experiment: Induction of apoptosis in human Raji cells assessed as necrotic cells at 0.25 uM measured after 48 hrs by Annexin V-FITC staining based flow cytometry (reference value: 0.12 to 0.15 %); format: functional
NAMALVA = experiment: Antiproliferative activity against human NAMALWA cells assessed as reduction in cell viability measured after 48 hrs by MTT assay; format: functional, cell-based
K562 = experiment: Antiproliferative activity against human K562 cells assessed as reduction in cell viability measured after 48 hrs by MTT assay; format: functional, cell-based
[10] = Solubility of the compound in PBS; format: physicochemical
Raji [11] = experiment: Induction of apoptosis in human Raji cells assessed as live cells at 1 uM measured after 48 hrs by Annexin V-FITC staining based flow cytometry (reference value: 96.46 to 96.71 %); format: functional
[12] = Toxicity in NOD-SCID nude mouse xenografted with human Raji cells assessed as body weight loss at 30 mg/kg/day, po administered 6 days a week for 3 weeks and measured every 3 days during compound dosing; format: organism-based; conditions: in vivo, 10 mg/kg, in the assay text read “10 mg/kg/day” for “30 mg/kg/day”
Raji [13] = experiment: Antiproliferative activity against human Raji cells assessed as reduction in cell viability measured after 48 hrs by MTT assay; format: functional, cell-based
Raji [14] = experiment: Antitumor activity against human Raji cells xenografted in NOD-SCID nude mouse assessed as tumor growth inhibition at 10 mg/kg/day, po administered 6 days a week for 3 weeks relative to control; format: functional
In short: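 Nude mice given 1 × 10^7 Raji cells s.c. in serum-free medium plus basement membrane matrix. Randomized at 100–200 mm3 tumour volume (n = 6 per group). Oral dosing 6 days/week for 3 weeks. Vehicles: 30 mg/kg/d in 5% NMP/95% PEG400, 10 mg/kg/d in 30% PEG300/70% saline. Volume = ab²/2 every 3 days. TGI from treated vs control volume change, initial to final day.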

Raji [15] = experiment: Induction of apoptosis in human Raji cells assessed as necrotic cells at 0.5 uM measured after 48 hrs by Annexin V-FITC staining based flow cytometry (reference value: 0.12 to 0.15 %); format: functional
A-375 = experiment: Antiproliferative activity against human A375 cells assessed as reduction in cell viability measured after 48 hrs by MTT assay; format: functional, cell-based
Raji [16] = experiment: Induction of apoptosis in human Raji cells assessed as live cells at 0.5 uM measured after 48 hrs by Annexin V-FITC staining based flow cytometry (reference value: 96.46 to 96.71 %); format: functional
Raji [17] = experiment: Cell cycle arrest in human Raji cells assessed as accumulation at S phase at 0.5 uM measured after 24 hrs by propidium iodide/RNase staining based flow cytometry (reference value: 52%); format: functional
[18] = target: Dihydroorotate dehydrogenase (quinone), mitochondrial (Homo sapiens, UniProt Q02127); experiment: Inhibition of human DHODH using dihydroorotate as substrate and CoQ10 as co-substrate preincubated for 30 mins followed by substrate addition by DCIP coupled microplate reader assay
Raji [19] = experiment: Induction of mitochondrial membrane potential loss in human Raji cells measured after 48 hrs by TMRM staining based fluorescence assay; format: functional, cell-based
In short: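 Raji cells treated 48 h (CCCP as positive control), washed in PBS. Incubated with TMRM at 100 nM final for 15 min at 37 °C, fluorescence read at ex 510/em 580 nm. Mean ± SD.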

Raji [20] = experiment: Induction of ROS generation in human Raji cells assessed as increase in ROS level measured after 24 hrs by DHE dye based fluorescence microplate reader assay; format: functional, cell-based
In short: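 Raji cells treated 24 h, harvested, stained with 10 μM DHE in pre-warmed PBS for 15 min in the dark. Fluorescence read on a plate reader at ex 510/em 600 nm. Mean ± SD.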

Raji [21] = experiment: Antiproliferative activity against human Raji cells assessed as inhibition of cell proliferation at 0.156 to 1.250 uM measured after 48 hrs in presence of uridine by MTT assay; format: functional, cell-based
In short: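 Raji cells (ATCC; 10% FBS medium, 37 °C, 5% CO2) seeded at 2-10 × 10^3 cells/well, grown 24 h, then exposed to compound with or without uridine (500 μM) for 48 h. MTT added for 2-4 h; formazan dissolved in 20% acidified SDS overnight; absorbance read at 570 nm. Mean ± SD.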

Chain of Dihydroorotate dehydrogenase (quinone), mitochondrial (Q02127 whole entry): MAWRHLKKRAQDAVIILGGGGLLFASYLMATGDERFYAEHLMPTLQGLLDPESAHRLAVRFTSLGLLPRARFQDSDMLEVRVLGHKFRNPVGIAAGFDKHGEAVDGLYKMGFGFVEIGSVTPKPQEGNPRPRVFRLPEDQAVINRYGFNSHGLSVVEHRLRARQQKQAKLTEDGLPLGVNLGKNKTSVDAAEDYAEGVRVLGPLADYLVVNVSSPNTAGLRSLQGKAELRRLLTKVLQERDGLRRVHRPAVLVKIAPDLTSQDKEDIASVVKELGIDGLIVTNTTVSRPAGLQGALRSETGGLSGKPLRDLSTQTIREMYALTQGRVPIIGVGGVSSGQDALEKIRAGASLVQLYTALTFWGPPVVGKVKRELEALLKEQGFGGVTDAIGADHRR

For `Cc1c(-c2ccc(-c3ccccc3F)cc2)nc2ccc(F)cc2c1C(=O)O` [BREQUINAR], the degraded at 24 h, 0.01 mg/ml [1] was 6.3 to 12.1%, the IC50 (HCT-116; hct-116) was 4120 nM and the IC50 (HeLa; hela) was > 10000 nM. The Activity (Raji [2]) was 2.48%, the Activity (Raji [3]) was 93.68% and the Activity (Raji [4]) was 3.56%. The IC50 (A549; a549) was 4100 nM, the Activity [5] was “Toxic” and the IC50 (MCF7; mcf7) was > 10000 nM. For the same molecule, the degraded at 24 h, 0.01 mg/ml [6] was 75.4%, the Activity (Raji [7]) was 0.41% and the Activity (Raji [8]) was 2.42%. For the same molecule, the Activity (Raji [9]) was 0.27%, the IC50 (NAMALVA; namalva) was > 10000 nM and the IC50 (K562; k562) was 540 nM. For the same molecule, the solubility [10] was 75.2 µg/mL (≈ 200 µM), the Activity (Raji [11]) was 92.06% and the Activity [12] was “Toxic”. For the same molecule, the IC50 (Raji [13]; raji) was 2290 nM, the TGI (Raji [14]) was 74% and the Activity (Raji [15]) was 0.27%. It also gave an IC50 (A-375; a-375) of 590 nM and an Activity (Raji [16]) of 91.85%.
For `COc1cccc(-c2c(F)cc(-n3nnc4c3C(=O)c3ccccc3C4=O)cc2F)c1`, the IC50 (HCT-116; Homo sapiens, HCT-116, 48 h) was 600 nM, the Activity (Raji [17]) was 77.98% and the IC50 (HeLa; Homo sapiens, HeLa, 48 h) was > 10000 nM. For the same molecule, the Activity (Raji [2]) was 4.24%, the Activity (Raji [3]) was 91.81% and the Activity (Raji [4]) was 3.43%. The IC50 (A549; Homo sapiens, A549, 48 h) was 2250 nM, the IC50 (MCF7; Homo sapiens, MCF7, 48 h) was > 10000 nM and the Activity (Raji [7]) was 0.39%. The Activity (Raji [8]) was 3.58%, the Activity (Raji [9]) was 0.5% and the IC50 (NAMALVA; Homo sapiens, NAMALVA, 48 h) was 1040 nM. The IC50 [18] was 9 nM, the IC50 (K562; Homo sapiens, K562, 48 h) was 340 nM and the Activity (Raji [19]) was “Dose-dependent effect”. The solubility [10] was 21.4 µg/mL (≈ 51.3 µM), the Activity (Raji [11]) was 90.1% and the Activity (Raji [20]) was “Dose-dependent effect”. The IC50 (Raji [13]; Homo sapiens, Raji, 48 h) was 480 nM, the Activity (Raji [15]) was 0.36% and the inhibition (Raji [21]) was “inactive”. It also gave an IC50 (A-375; Homo sapiens, A-375, 48 h) of 40 nM and an Activity (Raji [16]) of 91.11%.
